Assay results from ChEMBL document CHEMBL3407478, “Development of a series of aryl pyrimidine kynurenine monooxygenase inhibitors as potential therapeutic agents for the treatment of Huntington's disease” (J Med Chem, 2015).

What was measured:
Cerebrospinal fluid = assay: Dose normalized Cmax in Sprague-Dawley rat CSF at 10 mg equivalents/kg, po after 0.25 to 12 hrs; type: ADME, organism-based; details: in vivo
Method in brief: (§1)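 Male Sprague-Dawley rats given a single oral dose of 10 mg equiv/kg as a 2 mg equiv/mL solution in 10% hydroxypropyl-β-cyclodextrin. Plasma, liver, kidney, cortex, striatum and CSF levels were measured from 0.25 to 12 h. Brain tissue was taken from nonperfused brains. CSF AUCN covers 0–8 h because the elimination phase was undefined.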

Liver = assay: Dose normalized AUC (0 to infinity) in Sprague-Dawley rat liver at 10 mg equivalents/kg, po after 0.25 to 12 hrs; type: ADME, organism-based; details: in vivo; method in brief: as §1
Plasma = assay: Dose normalized AUC (0 to infinity) in wild-type FVB/N mouse plasma at 5 mg equivalents/kg, iv by LC-MS/MS analysis; type: ADME, organism-based; details: in vivo
Method in brief: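 Male mice given a single 5 mg equiv/kg iv bolus: FVB wild type, Bcrp(−/−), Mdr1a/b(−/−) and Mdr1a/b(−/−)/Bcrp(−/−). Brain and plasma concentration–time profiles were used to derive dose-normalized AUC (0–infinity).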

Rattus norvegicus = assay: Inhibition of KMO in Sprague-Dawley rat striatum brain microdialysate assessed as time duration for elevation in kynurenic acid level at 10 mg/kg, po by […] analysis; type: functional
Method in brief: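 Freely moving Sprague-Dawley rats given 10 mg/kg po, with a microdialysis probe implanted in the striatum. Dialysate was sampled over 0–240 min for free compound and for KYN, KYNA, AA and 3-HK, quantified by LC-MS/MS. Metabolite changes were compared with t = 0 min by 2-way ANOVA.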

Cmax/dose (Cerebrospinal fluid): 0.011 µM·kg/mg
AUC/dose (Liver): 20 µM·kg·h/mg
AUC/dose (Plasma): 3.1 µM·kg·h/mg
Structure (SMILES): O=C(O)c1cc(-c2ccc(OC3CC3)c(Cl)c2)ncn1
Time (Rattus norvegicus): 60 min
